pEC50, pKd: −log10 of the molar value.
Columns and labels:
[1] = Binding affinity to HIV1 gp41-GCN4-pIQI fusion protein IQN17; set-up: species or system Human immunodeficiency virus 1
Outline: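 β-peptides labeled at the N-terminus with fluorescein-hexanoic acid NHS ester and tested in a direct fluorescence polarization assay against IQN17. IQN17 is a trimeric fusion of 17 gp41 N-terminal residues with a 29-residue isoleucine zipper. KD is taken at 50% binding of IQN17. Binding curves run in triplicate.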

[2] = test system: Human immunodeficiency virus 1; assay: Antiviral activity against HIV1 3B infected human MT2 cells assessed as cytoprotection after 5 days by MTT colorimetric method; assay type: functional, organism-based; details: Human immunodeficiency virus 1, 3B, MT2, 120 h
Outline: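 MT-2 human T-cells plated with a range of β-peptide concentrations and cultured with wild-type HIV-1 IIIB for 5 days. Live cells measured by MTT reduction to formazan, read at 595 nm. EC50 is the peptide concentration giving 50% survival of infected cells. Triplicate samples at each concentration.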

[3] = Cytotoxicity against human MT2 cells by MTT colorimetric method; assay type: cell-based
Outline: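 Uninfected MT-2 cells cultured with a range of β-peptide concentrations, without virus. Viability read by MTT colorimetric assay. CC50 is the concentration giving 50% inhibition of MT-2 cell growth. Triplicate samples at each concentration.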

[4] = Selectivity ratio of CC50 for human MT2 cells to EC50 for HIV1 3B infected human MT2 cells; assay type: ADME, cell-based; details: for selectivity ratio: MT2 cells and HIV1 3B infected MT2 cells, read-out: Ratio CC50/EC50
Outline: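 Ratio of CC50 to EC50. CC50 comes from MTT viability of uninfected MT-2 cells given peptide alone. EC50 comes from MTT survival of MT-2 cells infected with HIV-1 IIIB after 5 days. Both curves used triplicate samples.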

Row | pKd [1] | Molecule | pEC50 [2] | CC50 [3] [µM] | selectivity ratio [4] | Ratio CC50/EC50 ([4]; mt2)
1 | 4.85 | CC[C@@](C)(CC(=O)N[C@H](CC(=O)O)CC(=O)NC(C)(C)CC(=O)NC(CC(=O)N[C@@H](CCN)CC(=O)NC(C)(C)CC(=O)N[C@H](CC(=O)NC(CC(=O)O)CC(=O)O)Cc1c[nH]c2ccccc12)Cc1ccc(I)cc1)NC(=O)CC(C)(C)NC(=O)C[C@@H](N)CCN (stereo partly specified) | 5.05 | 23 |  | 
2 | 4.80 | CC[C@@](C)(CC(=O)N[C@H](CC(=O)O)CC(=O)NC(C)(C)CC(=O)NC(CC(=O)N[C@@H](CCN)CC(=O)NC(C)(C)CC(=O)N[C@H](CC(=O)NC(CC(=O)O)CC(=O)O)Cc1c[nH]c2ccccc12)Cc1cccc(F)c1)NC(=O)CC(C)(C)NC(=O)C[C@@H](N)CCN (stereo partly specified) | 4.74 | 50 |  | 
3 | 4.88 | CC[C@@](C)(CC(=O)N[C@H](CC(=O)O)CC(=O)NC(C)(C)CC(=O)NC(CC(=O)N[C@@H](CCN)CC(=O)NC(C)(C)CC(=O)N[C@H](CC(=O)NC(CC(=O)O)CC(=O)O)Cc1c[nH]c2ccccc12)Cc1ccccc1Cl)NC(=O)CC(C)(C)NC(=O)C[C@@H](N)CCN (stereo partly specified) | 5.06 | 31 | 3.5 | 
4 | 4.91 | CC[C@@](C)(CC(=O)N[C@H](CC(=O)O)CC(=O)NC(C)(C)CC(=O)NC(CC(=O)N[C@@H](CCN)CC(=O)NC(C)(C)CC(=O)N[C@H](CC(=O)NC(CC(=O)O)CC(=O)O)Cc1c[nH]c2ccccc12)Cc1ccc2ccccc2c1)NC(=O)CC(C)(C)NC(=O)C[C@@H](N)CCN (stereo partly specified) | 5.09 | 23 |  | 

The next lines start with the molecule.

Row | Molecule | pKd [1] | pEC50 [2] | CC50 [3] [µM] | selectivity ratio [4] | Ratio CC50/EC50 ([4]; mt2)
5 | enfuvirtide |  | 7.43 |  |  | 
6 | CC[C@@](C)(CC(=O)N[C@H](CC(=O)O)CC(=O)NC(C)(C)CC(=O)NC(CC(=O)N[C@@H](CCN)CC(=O)NC(C)(C)CC(=O)N[C@H](CC(=O)NC(CC(=O)O)CC(=O)O)Cc1c[nH]c2ccccc12)Cc1cccc(C(F)(F)F)c1)NC(=O)CC(C)(C)NC(=O)C[C@@H](N)CCN (stereo partly specified) | 4.99 | 4.72 | 150 | 7.9 | 
7 | CC[C@@](C)(CC(=O)N[C@H](CC(=O)O)CC(=O)NC(C)(C)CC(=O)NC(CC(=O)N[C@@H](CCN)CC(=O)NC(C)(C)CC(=O)N[C@H](CC(=O)NC(CC(=O)O)CC(=O)O)Cc1c[nH]c2ccccc12)Cc1cccnc1)NC(=O)CC(C)(C)NC(=O)C[C@@H](N)CCN (stereo partly specified) | 3.98 | < 3.60 | > 250 |  | Not Active
8 | CC[C@@](C)(CC(=O)N[C@H](CC(=O)O)CC(=O)NC(C)(C)CC(=O)N[C@@H](CC(=O)N[C@@H](CCN)CC(=O)NC(C)(C)CC(=O)N[C@H](CC(=O)NC(CC(=O)O)CC(=O)O)Cc1c[nH]c2ccccc12)Cc1c[nH]c2ccccc12)NC(=O)CC(C)(C)NC(=O)C[C@@H](N)CCN | 4.78 | 4.25 | 100 | 1.8 | 
